Reference: paper PMC4982705 (Biochemical pharmacology, 2016)

Tests used:
Assay in all cases: intrinsic fluorescence titration
Assay type in all cases: binding
[1] = molecular target: SULT1B1 (hSULT1B1, wildtype) (Homo sapiens, UniProt O43704, E275K/H109Y)
Outline: (§1)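 Ligand: PAP (cofactor product). Protein: N-terminal 6xHis human SULT1B1, expressed in E. coli BL21-DE3-RIL (IPTG, 20°C) and purified on Ni-NTA. 0.20 µM enzyme in 10 mM sodium phosphate pH 7.8, 10% glycerol, 150 mM NaCl. PAP titrated in; each step mixed 15 s, then intrinsic fluorescence (ex 282, em 338) read for 15 s. Kd from one-site hyperbolic fit; triplicate runs.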

[2] = molecular target: SULT1B1 (hSULT1B1, wildtype) (Homo sapiens, UniProt O43704)
SULT1B1 (hSULT1B1, wildtype) (Homo sapiens, UniProt O43704), sequence (O43704 whole entry): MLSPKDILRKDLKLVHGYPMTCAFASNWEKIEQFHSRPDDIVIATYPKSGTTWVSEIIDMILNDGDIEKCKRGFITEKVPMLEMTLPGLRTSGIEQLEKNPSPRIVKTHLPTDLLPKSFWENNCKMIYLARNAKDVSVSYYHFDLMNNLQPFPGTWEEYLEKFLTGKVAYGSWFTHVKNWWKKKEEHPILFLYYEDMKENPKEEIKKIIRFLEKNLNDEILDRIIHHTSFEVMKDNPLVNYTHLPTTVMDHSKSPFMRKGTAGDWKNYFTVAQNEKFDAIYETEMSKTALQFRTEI
Outline: as §1

[3] = molecular target: SULT1B1 (hSULT1B1, wildtype) (Homo sapiens, UniProt O43704, K266E)
SULT1B1 (hSULT1B1, wildtype) (Homo sapiens, UniProt O43704, K266E), sequence (O43704 whole entry K266E): as the sequence (O43704 whole entry) above, with K266E counted along it

[4] = molecular target: SULT1B1 (hSULT1B1, wildtype) (Homo sapiens, UniProt O43704, E275K)
SULT1B1 (hSULT1B1, wildtype) (Homo sapiens, UniProt O43704, E275K), sequence (O43704 whole entry E275K): as the sequence (O43704 whole entry) above, with E275K counted along it
Outline: as §1

[5] = molecular target: SULT1B1-K266E/E275K heterodimer (Homo sapiens, UniProt O43704, E275K/K266E)
SULT1B1-K266E/E275K heterodimer, sequence (O43704 whole entry K266E): as the sequence (O43704 whole entry) above, with K266E counted along it
SULT1B1-K266E/E275K heterodimer, sequence (O43704 whole entry E275K): as the sequence (O43704 whole entry) above, with E275K counted along it
Outline: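 His-tagged K266E and E275K SULT1B1 subunits were purified separately from E. coli, then co-incubated at normalized concentrations for 1 h on ice to form the heterodimer. 0.20 µM enzyme in 10 mM sodium phosphate pH 7.8, 10% glycerol, 150 mM NaCl. PAP added stepwise; intrinsic fluorescence (ex 282/em 338) averaged over 15 s after 15 s mixing. Kd from one-site hyperbolic fit; triplicate.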

SULT1B1 (hSULT1B1, wildtype) (Homo sapiens, UniProt O43704, E275K/H109Y), sequence (O43704 whole entry H109Y/E275K): as the sequence (O43704 whole entry) above, with H109Y, E275K counted along it

Kd [1]: 668 ± 31 nM | Kd [2]: 106 ± 9 nM | Kd [3]: 1470 nM | Kd [4]: 80 ± 9 nM | Kd [5]: 180 ± 6 nM
Compound: Nc1ncnc2c1ncn2[C@@H]1O[C@H](COP(=O)(O)O)[C@@H](OP(=O)(O)O)[C@H]1O [PAP, 3′,5′-diphosphoadenosine]
